Hits are enriched below; roughly 2.7% of the tested compounds scored in any of these assays.
PP1 counter: blocks human PP1-alpha phosphatase, a PP5 counter-screen; P62136; 320,000 tested, 0.9% active; purified PP1alpha, OMFP fluorescence; inhibition, % at 6.7 µM;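 active means inhibition above the mean inhibition of all tested compounds plus 3 SD, computed separately for each screening campaign, cut at about 15% in these data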
Target sequence (P62136 whole entry, looked up): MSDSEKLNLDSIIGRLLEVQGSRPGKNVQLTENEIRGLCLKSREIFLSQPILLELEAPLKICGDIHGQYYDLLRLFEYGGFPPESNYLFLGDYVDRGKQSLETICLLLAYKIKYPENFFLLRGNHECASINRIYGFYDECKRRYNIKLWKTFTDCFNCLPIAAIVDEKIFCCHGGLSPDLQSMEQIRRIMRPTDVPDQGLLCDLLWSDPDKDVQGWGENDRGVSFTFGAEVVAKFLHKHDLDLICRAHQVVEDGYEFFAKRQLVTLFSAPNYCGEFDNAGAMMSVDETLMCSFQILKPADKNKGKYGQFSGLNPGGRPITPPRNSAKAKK
HNF4A DNA FP: change in binding of human HNF4 alpha to DNA. P41235. HNF4a-FITC DNA binding, fluorescence polarization, 1 h. activity change, % at 10 µM. 360,000 tested, 0.3% active. AID 1224865; in the data active means activity change above about 30%, passing the limit was not always enough
TPT1 inh: C. albicans TPT1 enzyme inhibition. recombinant caTPT1, FP RNA substrate dephosphorylation. inhibition, % at 5 µM. 300,000 tested, 0.81% active;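 active means inhibition above the mean of all tested compounds plus 3 SD, set per screening campaign, cut at about 24% in these data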
CSN deneddyl inh: blocks human CSN-mediated cullin deneddylation; Purified CSN, SCF-Nedd8-OG deneddylation, fluorescence polarization; Q92905; 360,000 tested, 0.38% active; inhibition, % at 12.5 µM;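 active means pattern-corrected inhibition above about 35%, with an unprinted fluorescence ratio check between 0.5 and 1.5, limit read from the data, passing the limit was not always enough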
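assay system = purified human Csn5 enzyme expressed in HEK293T cells | amount = 0.24 nM enzyme | buffer or medium = Tris/NaCl/DTT buffer, pH 7.5 | reagent = 10 nM SCFSkp2-Nedd8OG | compound = one concentration, 12.5 µM, 0.25% DMSO | times = 90 min reaction at room temperature | signal = FP | read-out basis = % inhibition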
Rpn11 inh: Rpn11 (human) deubiquitinase inhibition | inhibition, % at 20 µM | AID 588493 | human 26S proteasome, Ub4-pepOG fluorescence polarization; 20S core pre-blocked with epoxomicin | O00487 | 360,000 tested, 0.59% active;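 active means inhibition at 20 µM, scaled to each plate's controls, above about 33%, limit read from the data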
Target sequence (O00487 whole entry, looked up): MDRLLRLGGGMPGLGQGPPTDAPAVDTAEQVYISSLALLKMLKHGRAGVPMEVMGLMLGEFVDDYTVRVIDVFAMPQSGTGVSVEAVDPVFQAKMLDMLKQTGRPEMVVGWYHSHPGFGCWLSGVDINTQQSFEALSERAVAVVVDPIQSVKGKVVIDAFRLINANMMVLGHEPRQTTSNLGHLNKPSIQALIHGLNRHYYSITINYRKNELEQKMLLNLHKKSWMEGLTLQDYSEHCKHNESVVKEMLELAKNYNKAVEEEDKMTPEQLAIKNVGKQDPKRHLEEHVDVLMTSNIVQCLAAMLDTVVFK
NadD inh: inhibitors of Staphylococcus aureus NadD | purified NadD enzyme, colorimetric absorbance read-out | inhibition, % at 20 µM | 360,000 tested, 0.78% active | AID 602399; in the data active means inhibition above about 26%
Rpn11 confirm: Rpn11 inhibition confirmation, single concentration; shares compounds with Rpn11 inh; purified human 26S proteasome, Ub4-pepOG fluorescence polarization; proteasome pretreated with epoxomicin; inhibition, % at 20 µM; 1,900 tested, 29% active
MMP-2 inh: MMP-2 (human) inhibition counter-screen; recombinant MMP-2, FRET peptide cleavage fluorescence; 1,900 tested, 4% active; inhibition, % at 20 µM; shares compounds with Rpn11 inh;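 further: human MMP-2 activated beforehand with APMA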
Thrombin inh: blocks bovine thrombin, flagging nonselective RPN11 hits; bovine thrombin cleavage of Ub4-pepOG, fluorescence polarization; inhibition, % at 20 µM; 1,900 tested, 13% active; AID 602333; shares compounds with Rpn11 inh;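 active means mean inhibition at least 40% at 20 µM, or signal 3 deviations below plate average, so some actives read negative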
Of the large screens only hits and unclear results are named; the others gave an inactive call (follow-up assays come after a bar, where shown). Unless noted, no stated cut-off is given here; in the data, active means inhibition above about 40%; inactive means the rest.

COc1ccccc1C(=O)NCCC(=O)N1CCN(C(C)=O)CC1	none
CCCCn1nnnc1C1(C)CCC(=O)N1Cc1cccnc1 (centres undefined)	none (no result: PP1 counter, TPT1 inh, Rpn11 inh)
O=C(N/N=C/c1ccc(OC(=O)c2ccc3c(c2)OCO3)cc1)c1cncc(Br)c1	Rpn11 inh active | Rpn11 confirm inactive | MMP-2 inh inactive | Thrombin inh inactive
CCNC(=O)C1CC(=O)N(c2ccc(OCC)cc2)C1 (centres undefined)	none
COc1ccc(CNC(=O)C[C@H]2C[C@H](C(=O)N3CCCCC3)[C@@]3(CCc4ccccc4)c4[nH]c5cc(-c6ccco6)ccc5c4CCN3C2=O)cc1OC	Rpn11 inh 56.5 (no result: PP1 counter, TPT1 inh) | Rpn11 confirm inactive | MMP-2 inh inactive | Thrombin inh inactive
CCCN1CCN(C(=O)C2CCN(S(=O)(=O)c3ccc4c(c3)NC(=O)C(C)S4)CC2)CC1 (centres undefined)	Rpn11 inh 40 | Rpn11 confirm inactive | MMP-2 inh inactive | Thrombin inh inactive
COc1cccc(N2CC(C(=O)Nc3nnc(SCCN4CCOCC4)s3)CC2=O)c1 (centres undefined)	Rpn11 inh 52.0 | Rpn11 confirm inactive | MMP-2 inh inactive | Thrombin inh inactive
C=CCN1C(=O)c2ccc(C(=O)OCC(=O)N(CC)c3c(N)n(Cc4ccccc4)c(=O)[nH]c3=O)cc2C1=O	none (no result: PP1 counter, TPT1 inh)
COc1cc(/C=C2\SC(=Nc3ccc(O)cc3)NC2=O)cc(OC)c1OC	none (no result: HNF4A DNA FP, CSN deneddyl inh, Rpn11 inh, NadD inh)
CCOC(=O)c1sc(Nc2ccc(C)cc2C)nc1C	Rpn11 inh 36 | Rpn11 confirm inactive | MMP-2 inh inactive | Thrombin inh inactive
Clc1ccc(Nc2nc3ccccc3n3nnnc23)cc1	Rpn11 inh 44 | Rpn11 confirm inactive | MMP-2 inh inactive | Thrombin inh inactive
COc1ccc(NC(=O)c2ccc(C)cc2Cl)c([N+](=O)[O-])c1	Rpn11 inh 48 | Rpn11 confirm inactive | MMP-2 inh inactive | Thrombin inh inactive
Cc1nc(NC(=O)/C=C/c2ccccc2)sc1C(=O)Nc1ccccc1Cl	Rpn11 inh 40 | Rpn11 confirm inactive | MMP-2 inh inactive | Thrombin inh inactive
COc1ccc2oc(=O)c(C(=O)NCc3ccccc3)cc2c1	none
COc1ccc(C)cc1S(=O)(=O)NCC(c1ccc2c(c1)OCO2)N1CCN(C)CC1 (centres undefined)	none
CN1CCN(C(=O)c2ccc3c(c2)NC(=O)/C(=C/c2ccccc2)S3)CC1	none
O=C(/C=C/c1ccccc1Cl)Nc1ccc2c(c1)C(=O)NC2=O	Rpn11 inh 54.0 | Rpn11 confirm 57.4 | MMP-2 inh inactive | Thrombin inh inactive
O=C(c1cc(-c2cccc(Cl)c2)nc2ccccc12)N1CCN(c2ccccn2)CC1	none
Cc1ccc(/C=C(\C#N)C(=O)NC(C)C)o1	none
CCn1c(C(=O)O)c(CC(=O)Nc2cccc(C(F)(F)F)c2)c2ccccc21	none
CCOc1ccc(C2NC(=O)C(C#N)=C(S)N2c2ccc(C)cc2)cc1OC (centres undefined)	HNF4A DNA FP 31, Rpn11 inh 70 | Rpn11 confirm inactive | MMP-2 inh inactive | Thrombin inh inactive
Cc1ccc(S(=O)(=O)N2CCN(C(=O)COC(=O)/C=C/c3ccc([N+](=O)[O-])cc3)CC2)c(C)c1	Rpn11 inh 65 (no result: PP1 counter, TPT1 inh) | Rpn11 confirm inactive | MMP-2 inh inactive | Thrombin inh inactive
COc1ccc(CNC(=O)[C@@H](NC(=O)C2CCN(S(=O)(=O)c3ccccc3)CC2)C(C)C)cc1	none
CCCC(C)C(=O)Nc1ccc(Cl)cn1 (centres undefined)	Rpn11 inh 33 | Rpn11 confirm inactive | MMP-2 inh inactive | Thrombin inh inactive
COc1ccccc1N1CCN(C(=O)c2cccc(S(=O)(=O)N3CCCCCC3)c2)CC1	none (no result: TPT1 inh)
COc1cccc(/C=N/NC(=O)CSc2cccc3cccnc23)c1	Rpn11 inh 38 | Rpn11 confirm inactive | MMP-2 inh inactive | Thrombin inh inactive
COc1ccc(OC)c(/C=N/NC(=O)CSc2cc(C)nc3c(OC)cccc23)c1	Rpn11 inh 56 | Rpn11 confirm inactive | MMP-2 inh inactive | Thrombin inh inactive
CN(C)c1ccc(/C=C2/C=C(c3ccc4c(c3)CCCC4)OC2=O)cc1	HNF4A DNA FP 45, Rpn11 inh 69 | Rpn11 confirm inactive | MMP-2 inh inactive | Thrombin inh inactive
COc1ccc2c(C)nc(Nc3nc(-c4ccccc4)cc(=O)[nH]3)nc2c1	Rpn11 inh 44.9 | Rpn11 confirm inactive | MMP-2 inh inactive | Thrombin inh inactive
NS(=O)(=O)c1ccc(NC(=O)NC2CC(=O)N(c3ccc4c(c3)OCCO4)C2)cc1 (centres undefined)	none
COc1ccc(N2CCN(C(=O)c3ccc4c(c3)[nH]c(=S)n3c5ccccc5nc43)CC2)cc1	none (no result: HNF4A DNA FP, CSN deneddyl inh, Rpn11 inh, NadD inh)
Cc1ccc(Cn2ncc3c(N4CCN(c5ccc(C)cc5)CC4)ncnc32)cc1	Rpn11 inh 102 | Rpn11 confirm inactive | MMP-2 inh inactive | Thrombin inh inactive
O=C1CS(=O)(=O)N(Cc2ccc(F)cc2)c2ccccc21	Rpn11 inh 66 (no result: PP1 counter, TPT1 inh) | Rpn11 confirm inactive | MMP-2 inh inactive | Thrombin inh inactive
CCC(CC)C(=O)Nc1nnc(S(=O)(=O)N2CCCc3ccccc32)s1	none
COc1cc(/C=C(\C#N)c2ccccn2)ccc1OCc1ccccc1Cl	none
CC(C)(C)NC(=O)C[C@H]1C[C@H](C(=O)N2CCCCC2)[C@@]2(CCc3ccccc3)c3[nH]c4cc(-c5ccco5)ccc4c3CCN2C1=O	Rpn11 inh 53.0 (no result: PP1 counter, TPT1 inh) | Rpn11 confirm inactive | MMP-2 inh inactive | Thrombin inh inactive
CCc1c(C)nc(N2CCN(c3ccccc3F)CC2)[nH]c1=O	none
C/C=C\C=C/C(=O)Nc1cccc(C2=NOC3(C2)C[C@H](C(N)=O)N(C(=O)CC)C3)c1 (some centres undefined)	none
CCNC(=S)/N=C(\N)Nc1nc(C)c2cc(C)ccc2n1	Rpn11 inh 44 | Rpn11 confirm inactive | MMP-2 inh inactive | Thrombin inh inactive
COc1cc(C(C)=O)ccc1OCC(O)CN1CCN(c2ccc(C)c(C)c2)CC1 (centres undefined)	none
O=C1CC(=C(c2ccccc2)c2ccccc2)C(=O)N1CCN1CCN(c2cccc(Cl)c2)CC1	none
COc1ccc(CCNc2ccc(C(CC(N)=O)NC(=O)Cc3cccc4ccccc34)cc2[N+](=O)[O-])cc1 (centres undefined)	Rpn11 inh 42 | Rpn11 confirm 52 | MMP-2 inh inactive | Thrombin inh inactive
COc1ccc([C@H]2C[C@H](O)[C@@H](n3cc(-c4ccc(F)cc4)nn3)CN2Cc2cccs2)cc1	none (no result: PP1 counter, TPT1 inh)
O=S(=O)(Nc1ccon1)c1ccc(Br)s1	HNF4A DNA FP 39, Rpn11 inh 52 | Rpn11 confirm inactive | MMP-2 inh inactive | Thrombin inh inactive
O=C(O)c1cc(-c2ccc(/C=N/Nc3ccc([N+](=O)[O-])cn3)o2)ccc1Cl	Rpn11 inh 75.5 (no result: PP1 counter, TPT1 inh) | Rpn11 confirm inactive | MMP-2 inh inactive | Thrombin inh inactive

Compound activity from PubChem.
